The text below walks through data of ChEMBL document CHEMBL4373708 (J Med Chem, 2019).

For one series, the target named is T1, Chloride anion exchanger (Mus musculus, UniProt Q9WVC8).
T1 sequence (Q9WVC8 whole entry): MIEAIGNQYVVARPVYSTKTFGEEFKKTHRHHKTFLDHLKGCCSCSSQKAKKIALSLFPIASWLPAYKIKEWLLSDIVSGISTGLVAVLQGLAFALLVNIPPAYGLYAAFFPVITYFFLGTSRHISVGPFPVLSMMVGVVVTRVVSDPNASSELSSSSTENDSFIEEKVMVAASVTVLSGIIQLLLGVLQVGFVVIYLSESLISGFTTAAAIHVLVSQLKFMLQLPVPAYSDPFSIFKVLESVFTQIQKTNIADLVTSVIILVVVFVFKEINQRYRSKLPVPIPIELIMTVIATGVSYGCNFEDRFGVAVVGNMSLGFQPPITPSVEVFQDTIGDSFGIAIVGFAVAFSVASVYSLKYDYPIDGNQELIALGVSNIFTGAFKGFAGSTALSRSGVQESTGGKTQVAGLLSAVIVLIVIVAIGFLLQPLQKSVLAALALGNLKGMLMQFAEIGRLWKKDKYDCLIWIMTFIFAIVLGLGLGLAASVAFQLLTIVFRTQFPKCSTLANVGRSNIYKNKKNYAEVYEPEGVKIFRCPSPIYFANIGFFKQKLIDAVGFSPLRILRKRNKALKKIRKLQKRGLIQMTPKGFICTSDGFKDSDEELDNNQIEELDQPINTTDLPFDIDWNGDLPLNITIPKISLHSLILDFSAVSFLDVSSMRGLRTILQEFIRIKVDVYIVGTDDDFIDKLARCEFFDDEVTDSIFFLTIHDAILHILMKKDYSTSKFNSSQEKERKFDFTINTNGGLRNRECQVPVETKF
As to the kind of experiment: Inhibition of mouse slc26a3 expressed in FRT cells co-expressing EYFP-H148Q/I152L/F46L assessed as reduction in protein-mediated chloride/iodide exchange preincubated for 10 mins followed by NaI-substituted PBS addition and measured by YFP-based fluorescence assay. Format: cell-based. Put shortly:
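Chloride/iodide exchange was assayed in FRT cells co-expressing murine slc26a3 and EYFP-H148Q/I152L/F46L. Cells in PBS received iodide-substituted PBS (NaCl replaced by 140 mM NaI), and the fluorescence quenching rate was measured. Concentration–inhibition data were fitted to a single-site model for IC50. Data are representative of 3 replicates.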

A short description of series [1]: AUC in mouse at 5 mg/kg, ip by LC-MS analysis. Format: ADME, organism-based. The note with it: in vivo. Put shortly:
(§1)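 Single intraperitoneal or oral dose in mice at 5 mg/kg (vehicle: saline with 5% DMSO and 10% Kolliphor HS 15) or 10 mg/kg (vehicle: PBS with 5% DMSO and 20% (2-hydroxypropyl)-β-cyclodextrin). Blood taken by retroorbital puncture at set times, serum separated by centrifugation at 4000 g for 20 min at 24 °C, compound quantified by LC/MS.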

A short description of series [2]: AUC in mouse at 5 mg/kg, po by LC-MS analysis. To be noted: in vivo. It counts as ADME, organism-based. The procedure, abridged: as §1
Series [3] is described as follows: Tmax in mouse at 5 mg/kg, po by LC-MS analysis. Format: ADME, organism-based. To be noted: in vivo. The procedure, abridged: as §1
Series [4] is described as follows: Tmax in mouse at 5 mg/kg, ip by LC-MS analysis. It counts as ADME, organism-based. The note with it: in vivo. Put shortly:
as §1

Series [5] can be described thus: Cmax in mouse at 5 mg/kg, po by LC-MS analysis. Format: ADME, organism-based. On the set-up: dose 5 mg/kg, route oral. To be noted: in vivo. The procedure, abridged:
as §1

The nature of series [6]: Cmax in mouse at 5 mg/kg, ip by LC-MS analysis. Also on record: dose 5 mg/kg, route intraperitoneal. The note with it: in vivo. It counts as ADME, organism-based. The procedure, abridged: as §1
Series [7] in a line: Time at which serum concentration stays above in vitro IC50 for inhibition of mouse slc26a3 expressed in FRT cells in mouse at 5 mg/kg, po or ip by LC-MS analysis. Format: organism-based. The note with it: in vivo. Put shortly: as §1

A word on the IC50: it is the midpoint of a concentration-inhibition curve. On to `Cc1c(CC(=O)O)c(=O)oc2c(C)c(OCc3cccnc3)ccc12`, for which the IC50 on Chloride anion exchanger was > 5 µM.

Consider `Cc1c(CC(=O)O)c(=O)oc2c(C)c(OCc3ccccc3Cl)ccc12`, for which the IC50 on Chloride anion exchanger was 18 µM.

On to `Cc1c(CC(=O)O)c(=O)oc2c(C)c(OCc3cccc(Cl)c3)ccc12`, for which, on Chloride anion exchanger, the IC50 worked out at 1 µM.

For the molecule `Cc1c(CC(=O)O)c(=O)oc2c(C)c(OS(=O)(=O)c3cccc(Cl)c3)ccc12`, the IC50 on Chloride anion exchanger was > 5 µM.

In the case of `Cc1c(CC(=O)O)c(=O)oc2c(C)c(OCc3ccncc3)ccc12`, at Chloride anion exchanger, the IC50 is > 5 µM.

Consider `Cc1c(CC(=O)O)c(=O)oc2c(C)c(OCc3ccc(I)cc3)ccc12`, for which, on Chloride anion exchanger, the IC50 was > 5 µM.

As for `Cc1c(CC(=O)O)c(=O)oc2c(C)c(OCc3ccc(Cl)cc3)ccc12`, at Chloride anion exchanger, the IC50 is > 5 µM.

For the molecule `Cc1c(CC(=O)O)c(=O)oc2c(C)c(OCc3cccc(CO)n3)ccc12`, at Chloride anion exchanger, the IC50 is > 5 µM.

Turning to `Cc1c(OCc2cccc(Br)c2)ccc2cc(C(=O)O)c(=O)oc12`, at Chloride anion exchanger, the IC50 is > 5 µM.

With `Cc1c(CC(=O)O)c(=O)oc2c(C)c(OCc3cc(F)cc(C(F)(F)F)c3)ccc12`, the IC50 at Chloride anion exchanger is 0.06 µM.

For the molecule `Cc1cccc(COc2ccc3c(C)c(CC(=O)O)c(=O)oc3c2C)c1`, on Chloride anion exchanger, the IC50 was determined as 0.5 µM.

Take `Cc1c(OCc2cccc(Br)c2)ccc2cc(C(=O)NO)c(=O)oc12`: the IC50 on Chloride anion exchanger was 0.45 µM.

With `CCCOc1ccc2c(C)c(CC(=O)O)c(=O)oc2c1C`, the IC50 at Chloride anion exchanger was > 5 µM.

Consider `Cc1c(OCc2cccc(I)c2)ccc2cc(C(=O)O)c(=O)oc12`, for which, on Chloride anion exchanger, the IC50 was > 5 µM.

On to `Cc1c(OCc2cccc(Br)c2)ccc2cc(C(N)=O)c(=O)oc12`, for which the IC50 at Chloride anion exchanger was > 5 µM.

As a reminder, the AUC is the area under the concentration-time curve, a measure of exposure. Read a low AUC as low exposure. A word on the Tmax: it is the time from dosing to the highest level. As usually defined, the Cmax is the maximum level reached in the sampled fluid or tissue. As for `Cc1c(CC(=O)O)c(=O)oc2c(C)c(OCc3cccc(Br)c3)ccc12`, the AUC in series [1] was 231 µM·h; in series [2], 124 µM·h. The Tmax in series [3] worked out at 5.8 h; in series [4], 1.5 h. The Cmax in series [5] came to 9.4 µM; in series [6] it was 24.3 µM. For the same molecule, in series [7], the Time entry was “>= 24 hr”.

For the molecule `CCCCOc1ccc2c(C)c(CC(=O)O)c(=O)oc2c1C`, the IC50 on Chloride anion exchanger was found to be 1.5 µM.

Regarding `C=CCOc1ccc2c(C)c(CC(=O)O)c(=O)oc2c1C`, the IC50 at Chloride anion exchanger is > 5 µM.

On to `Cc1c(CC(=O)O)c(=O)oc2c(C)c(OCc3ccccc3Br)ccc12`, for which, on Chloride anion exchanger, the IC50 was found to be 10 µM.

On to `Cc1c(CC(=O)O)c(=O)oc2c(C)c(OCc3cccc(F)c3)ccc12`, for which the IC50 at Chloride anion exchanger was determined as 0.9 µM.

With `Cc1c(CC(=O)O)c(=O)oc2c(C)c(OCc3ccccn3)ccc12`, the IC50 at Chloride anion exchanger is > 5 µM.

For the molecule `Cc1cccc(S(=O)(=O)Oc2ccc3c(C)c(CC(=O)O)c(=O)oc3c2C)c1`, at Chloride anion exchanger, the IC50 was > 5 µM.

Regarding `Cc1c(CC(=O)O)c(=O)oc2c(C)c(OCc3ccc(Br)cc3)ccc12`, the IC50 at Chloride anion exchanger was > 5 µM.

Take `Cc1c(CCC(=O)O)c(=O)oc2c(C)c(OCc3cccc(I)c3)ccc12`: the IC50 at Chloride anion exchanger was > 5 µM.

Regarding `Cc1c(CC(=O)O)c(=O)oc2c(C)c(OCCC(=O)O)ccc12`, the IC50 on Chloride anion exchanger was > 5 µM.

For the molecule `Cc1c(CC(=O)O)c(=O)oc2c(C)c(OCCn3cccc3)ccc12`, at Chloride anion exchanger, the IC50 was > 5 µM.

Consider `Cc1c(CC(=O)O)c(=O)oc2c(C)c(OCc3cccc(C(F)(F)F)n3)ccc12`, for which the IC50 on Chloride anion exchanger is > 5 µM.

On to `Cc1c(CC(N)=O)c(=O)oc2c(C)c(OCc3cccc(Br)c3)ccc12`, for which the IC50 at Chloride anion exchanger was found to be 3.3 µM.

`Cc1cc(C)cc(COc2ccc3c(C)c(CC(=O)O)c(=O)oc3c2C)c1`: the IC50 on Chloride anion exchanger came to 15 µM.

In the case of `Cc1c(CCC(=O)O)c(=O)oc2c(C)c(OCc3cccc(Br)c3)ccc12`, on Chloride anion exchanger, the IC50 is > 5 µM.

For the molecule `CCCCCOc1ccc2c(C)c(CC(=O)O)c(=O)oc2c1C`, the IC50 at Chloride anion exchanger was 1 µM.

For the molecule `Cc1c(CC(=O)O)c(=O)oc2c(C)c(OCc3cc(C(F)(F)F)cc(C(F)(F)F)c3)ccc12`, the IC50 at Chloride anion exchanger is 0.3 µM.

On to `COCCOc1ccc2c(C)c(CC(=O)O)c(=O)oc2c1C`, for which the IC50 on Chloride anion exchanger was > 5 µM.

With `Cc1c(CC(=O)O)c(=O)oc2c(C)c(OCCc3cccc(C(F)(F)F)c3)ccc12`, the IC50 on Chloride anion exchanger was > 5 µM.
